From ChEMBL document CHEMBL1137515, “Alpha-diaminobutyric acid-linked hairpin polyamides” (Bioorg Med Chem, 2007)
One block for each molecule: values may come before it.

Assays:
[1] = Binding affinity to pMFST5 overlapped extended O site
Method in brief: (§1)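 Quantitative DNase I footprinting on the 301 bp 5′ end-labeled PCR product of plasmid pMFST5, using 1 pM to 100 nM polyamide across 11 lanes. DNA was incubated with polyamide or water for 12–16 h at room temperature before DNase I digestion. Equilibrium association constants (M−1) from binding isotherms are the mean of three experiments.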

[2] = Binding affinity to pMFST5 slipped extended S site; method in brief: as §1
[3] = Binding affinity to pMFST5 forward hairpin binding M site; method in brief: as §1
[4] = Binding affinity to pMFST ATGGTCA match site
Method in brief: (§2)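 DNase I footprinting titrations on the 5′ end-labeled PCR product of the relevant plasmid (pMFST or pMFST2). DNA was equilibrated with polyamide or water (control) for 12–16 h at room temperature before DNase I cleavage. Binding isotherms gave equilibrium association constants (M−1), reported as the mean of three titrations.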

[5] = Binding affinity to pMFST AACGACT mismatch site A; method in brief: as §2
[6] = Binding affinity to pMFST TAGCACA mismatch site B; method in brief: as §2
[7] = Binding affinity to pMFST TAGTCGT mismatch site B; method in brief: as §2
[8] = Binding affinity to pMFST TAGTGGT match site; method in brief: as §2
[9] = Binding affinity to pMFST2 TAGGTCT mismatch site A; method in brief: as §2
[10] = Binding affinity to pMFST2 TAGGTGT match site; method in brief: as §2
[11] = Binding affinity to pMFST ATATGGT mismatch site A; method in brief: as §2
[12] = Binding affinity to pMFST2 TAGCTGT mismatch site B; method in brief: as §2

SMILES: CN(C)CCCNC(=O)CCNC(=O)c1cc(NC(=O)c2cc(NC(=O)c3cc(NC(=O)c4nc(NC(=O)CNC(=O)c5cc(NC(=O)c6cc(NC(=O)c7nc(NC(=O)c8nccn8C)cn7C)cn6C)cn5C)cn4C)cn3C)cn2C)cn1C
Ka [1]: 5.9 10^8/M
Ka [2]: 1.3 10^9/M
Ka [3]: 7 10^8/M

SMILES: CN(C)CCCNC(=O)CCNC(=O)c1cc(NC(=O)c2cc(NC(=O)c3cc(NC(=O)c4nc(NC(=O)[C@@H](CCN)NC(=O)c5cc(NC(=O)c6cc(NC(=O)c7nc(NC(=O)c8nccn8C)cn7C)cn6C)cn5C)cn4C)cn3C)cn2C)cn1C
Ka [4]: 4.4 10^9/M
Ka [5]: 1.5 10^8/M
Ka [1]: 4.7 10^9/M
Ka [3]: 9.8 10^9/M

SMILES: CN(C)CCCNC(=O)CCNC(=O)c1cc(NC(=O)c2cc(NC(=O)c3cc(NC(=O)c4cc(NC(=O)[C@@H](CCN)NC(=O)c5nc(NC(=O)c6cc(NC(=O)c7nc(NC(=O)c8nccn8C)cn7C)cn6C)cn5C)cn4C)cn3C)cn2C)cn1C
Ka [9]: 8.5 10^7/M
Ka [10]: 3 10^8/M

SMILES: CN(C)CCCNC(=O)CCNC(=O)c1cc(NC(=O)c2cc(NC(=O)c3cc(NC(=O)c4cc(NC(=O)[C@H](N)CCNC(=O)c5nc(NC(=O)c6nc(NC(=O)CCNC(=O)c7nccn7C)cn6C)cn5C)cn4C)cn3C)cn2C)cn1C
Ka [11]: 9.9 10^8/M
Ka [7]: 6.2 10^9/M
Ka [8]: 4.3 10^10/M

Next, values leading:

Ka [4]: 4.9 10^10/M
Ka ([5]; in the assay text read “mismatch site C” for “mismatch site A”): 1.8 10^10/M
Ka [6]: 3.9 10^8/M
SMILES: CN(C)CCCNC(=O)CCNC(=O)c1cc(NC(=O)c2cc(NC(=O)c3cc(NC(=O)c4nc(NC(=O)[C@H](N)CCNC(=O)c5cc(NC(=O)c6cc(NC(=O)c7nc(NC(=O)c8nccn8C)cn7C)cn6C)cn5C)cn4C)cn3C)cn2C)cn1C

Ka [7]: 6.2 10^7/M
Ka [8]: 8 10^8/M
SMILES: CN(C)CCCNC(=O)CCNC(=O)c1cc(NC(=O)c2cc(NC(=O)c3cc(NC(=O)c4cc(NC(=O)[C@@H](CCN)NC(=O)c5nc(NC(=O)c6nc(NC(=O)CCNC(=O)c7nccn7C)cn6C)cn5C)cn4C)cn3C)cn2C)cn1C

Ka [12]: 1.1 10^9/M
Ka [9]: 1.1 10^10/M
Ka [10]: 4.4 10^10/M
SMILES: CN(C)CCCNC(=O)CCNC(=O)c1cc(NC(=O)c2cc(NC(=O)c3cc(NC(=O)c4cc(NC(=O)[C@H](N)CCNC(=O)c5nc(NC(=O)c6cc(NC(=O)c7nc(NC(=O)c8nccn8C)cn7C)cn6C)cn5C)cn4C)cn3C)cn2C)cn1C
